Activity calls are given as the source filed them. The rule behind the calls is not given here.
Tests used:
[1] = biological target: AMPK alpha2/beta1/gamma1 (Homo sapiens) (UniProt P54646+P54619+Q9Y478); assay: Inhibition of AMPK-alpha2/beta1/gamma1 (unknown origin) at 0.19 uM relative to control; type: protein-complex assay
[2] = biological target: Rho-associated protein kinase 1 (Homo sapiens) (UniProt Q13464); assay: Inhibition of ROCK1 (unknown origin) at 0.19 uM relative to control
[3] = biological target: Protein kinase C beta type (Homo sapiens) (UniProt P05771); assay: Inhibition of PKC-beta2 (unknown origin) at 0.19 uM relative to control
[4] = biological target: Interleukin-1 receptor-associated kinase 4 (Homo sapiens) (UniProt Q9NWZ3); assay: Inhibition of IRAK4 (unknown origin) at 0.19 uM relative to control
[5] = biological target: Ephrin type-A receptor 3 (Homo sapiens) (UniProt P29320); assay: Inhibition of EPHA3 (unknown origin) at 0.19 uM relative to control
[6] = tested on: Tyrosine-protein kinase ABL1 (Homo sapiens), P00519 [Q252H]; assay: Inhibition of Abl Q252H mutant (unknown origin) at 0.19 uM relative to control
[7] = biological target: Phosphorylase b kinase gamma catalytic chain, liver/testis isoform (Homo sapiens) (UniProt P15735); assay: Inhibition of PhKg2 (unknown origin) at 0.19 uM relative to control
[8] = biological target: Dual specificity tyrosine-phosphorylation-regulated kinase 1B (Homo sapiens) (UniProt Q9Y463); assay: Inhibition of DYRK1B (unknown origin) at 0.19 uM relative to control
[9] = biological target: Protein kinase C theta type (Homo sapiens) (UniProt Q04759); assay: Inhibition of PKC-theta (unknown origin) at 0.19 uM relative to control
[10] = biological target: Homeodomain-interacting protein kinase 4 (Homo sapiens) (UniProt Q8NE63); assay: Inhibition of HIPK4 (unknown origin) at 0.19 uM relative to control
[11] = biological target: Calcium/calmodulin-dependent protein kinase type II subunit gamma (Homo sapiens) (UniProt Q13555); assay: Inhibition of CaMK2-gamma (unknown origin) at 0.19 uM relative to control
[12] = biological target: Ribosomal protein S6 kinase alpha-4 (Homo sapiens) (UniProt O75676); assay: Inhibition of MSK2 (unknown origin) at 0.19 uM relative to control
[13] = biological target: Ephrin type-A receptor 4 (Homo sapiens) (UniProt P54764); assay: Inhibition of EPHA4 (unknown origin) at 0.19 uM relative to control
[14] = biological target: Serine/threonine-protein kinase PAK 5 (Homo sapiens) (UniProt Q9P286); assay: Inhibition of PAK5/PAK7 (unknown origin) at 0.19 uM relative to control
[15] = tested on: Mus musculus; assay: Antiinflammatory activity in C57BL/6J mouse assessed as reduction in recombinant mouse IL-6 induced serum hepcidin level at 30 mg/kg, po pretreated for 30 mins followed by IL-6 challenge and measured after 4 hrs by LC-MS/MS analysis; type: functional, organism-based
Procedure, shortened: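 Male C57BL/6J mice, 9 weeks old, were dosed orally at 30 mg/kg (0.5% methylcellulose suspension, n = 4) 30 min before intravenous mouse IL-6. Blood was taken 4 h after IL-6 and serum hepcidin concentration measured. The comparison was against a 0.5% MC vehicle group, with a saline group included, by t-test.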

[16] = biological target: Cyclin-dependent kinase 5/CDK5 activator 1 (Homo sapiens) (UniProt Q00535+Q15078); assay: Inhibition of CDK5/p25 (unknown origin) at 0.164 uM relative to control; type: protein-complex assay
[17] = biological target: T1, Testis-specific serine/threonine-protein kinase 2 (Homo sapiens) (UniProt Q96PF2); assay: Inhibition of TSSK2 (unknown origin) at 0.164 uM relative to control
T1 sequence (whole entry): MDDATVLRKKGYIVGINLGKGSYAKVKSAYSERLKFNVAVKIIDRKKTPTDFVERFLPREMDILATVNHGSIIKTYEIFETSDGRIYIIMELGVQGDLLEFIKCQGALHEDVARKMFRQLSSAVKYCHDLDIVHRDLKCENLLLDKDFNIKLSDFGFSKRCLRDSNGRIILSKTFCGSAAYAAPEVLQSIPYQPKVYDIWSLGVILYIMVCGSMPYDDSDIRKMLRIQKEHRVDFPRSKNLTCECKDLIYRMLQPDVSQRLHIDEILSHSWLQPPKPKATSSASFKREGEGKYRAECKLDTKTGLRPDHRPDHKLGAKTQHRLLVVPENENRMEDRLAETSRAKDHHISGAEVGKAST

[18] = biological target: Protein-tyrosine kinase 2-beta (Homo sapiens) (UniProt Q14289); assay: Inhibition of PYK2 (unknown origin) at 0.164 uM relative to control
[19] = biological target: Tyrosine-protein kinase Fer (Homo sapiens) (UniProt P16591); assay: Inhibition of Fer (unknown origin) at 0.164 uM relative to control
[20] = biological target: Ephrin type-A receptor 2 (Homo sapiens) (UniProt P29317); assay: Inhibition of EPHA2 (unknown origin) at 0.164 uM relative to control
[21] = biological target: Mitogen-activated protein kinase 1 (Homo sapiens) (UniProt P28482); assay: Inhibition of Erk2 (unknown origin) at 0.164 uM relative to control
[22] = biological target: Dual specificity tyrosine-phosphorylation-regulated kinase 2 (Homo sapiens) (UniProt Q92630); assay: Inhibition of DYRK2 (unknown origin) at 0.164 uM relative to control
[23] = biological target: Hepatocyte growth factor receptor (Homo sapiens) (UniProt P08581); assay: Inhibition of MET (unknown origin) at 0.164 uM relative to control
[24] = tested on: Platelet-derived growth factor receptor alpha (Homo sapiens), P16234 [D842V]; assay: Inhibition of PDGFRA D842V mutant (unknown origin) at 0.164 uM relative to control
[25] = tested on: Leucine-rich repeat serine/threonine-protein kinase 2 (Homo sapiens), Q5S007 [G2019S]; assay: Inhibition of LRRK2 G2019S mutant (unknown origin) at 0.164 uM relative to control
[26] = biological target: RAF proto-oncogene serine/threonine-protein kinase (Homo sapiens) (UniProt P04049); assay: Inhibition of c-Raf (unknown origin) at 0.164 uM relative to control
[27] = biological target: Fibroblast growth factor receptor 4 (Homo sapiens) (UniProt P22455); assay: Inhibition of FGFR4 (unknown origin) at 0.164 uM relative to control
[28] = biological target: Serine/threonine-protein kinase Chk1 (Homo sapiens) (UniProt O14757); assay: Inhibition of CHK1 (unknown origin) at 0.164 uM relative to control
[29] = biological target: Ribosomal protein S6 kinase alpha-4 (Homo sapiens) (UniProt O75676); assay: Inhibition of MSK2 (unknown origin) at 0.164 uM relative to control
[30] = biological target: Phosphorylase b kinase gamma catalytic chain, skeletal muscle/heart isoform (Homo sapiens) (UniProt Q16816); assay: Inhibition of PhKg1 (unknown origin) at 0.164 uM relative to control
[31] = tested on: Fibroblast growth factor receptor 2 (Homo sapiens), P21802 [N549H]; assay: Inhibition of FGFR2 N549H mutant (unknown origin) at 0.164 uM

For `Cc1[nH]nc(C2CC2)c1-c1ccc2c(-c3ccc(N4CCN(C)CC4)nc3)n[nH]c2c1`, the inhibition [1] was 13.7%, the inhibition [2] was -7.3% and the inhibition [3] was 0.3%. For the same molecule, the inhibition [4] was 4.3%, the inhibition [5] was 1.3% and the inhibition [6] was 71%. The inhibition [7] was -4%, the inhibition [8] was 3% and the inhibition [9] was 1.7%. It also gave an inhibition [10] of -0.7%, an inhibition [11] of -4% and an inhibition [12] of -3.3%. It also gave an inhibition [13] of 2% and an inhibition [14] of -2.7%.
In the case of `COC(=O)Nc1cc(-c2c(C3CC3)n[nH]c2C)cc2[nH]ncc12`, the Activity [15] was “Active”, the inhibition [16] was 6.3% and the inhibition [17] was -5.7%. For the same molecule, the inhibition [18] was 2.7%, the inhibition [19] was -1.3% and the inhibition [20] was -2.3%. For the same molecule, the inhibition [21] was 9%, the inhibition [22] was 4.7% and the inhibition [23] was 0%. The inhibition [24] was 23.7%, the inhibition [25] was 2.3% and the inhibition [26] was 10%. For the same molecule, the inhibition [27] was 1.3%, the inhibition [28] was 5.3% and the inhibition [29] was 4%. The inhibition [30] was 1% and the inhibition [31] was -3.3%.

From ChEMBL document CHEMBL4118098, “Discovery of DS28120313 as a potent orally active hepcidin production inhibitor: Design and optimization of novel 4,6-disubstituted indazole derivatives” (Bioorg Med Chem Lett, 2017)
